Results taken from ChEMBL document CHEMBL6087468, “TKK130 is a 3-Hydroxy-Propanamidine (HPA) with Potent Antimalarial In Vivo Activity and a High Barrier to Resistance” (J Med Chem, 2025).
Calls of active or inactive are those of the source. The rule behind the calls is not given here.

Tests used:
[1] = Chemical stability of the compound in aqueous buffer at pH 7.4; type: physicochemical
Method in brief: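 Stability tested in aqueous phosphate buffer, pH 7.4, at room temperature over 24 h, n = 3.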

Plasmodium falciparum [2] = assay: Antimalarial activity against chloroquine, sulfadoxine, and pyrimethamine-resistant Plasmodium falciparum Dd2 infected in erythrocytes measured after 3 days by HRP2-ELISA analysis; type: functional, organism-based; details: Dd2, Erythrocyte, 72 h
Plasmodium falciparum [3] = assay: Antimalarial activity against Plasmodium falciparum K1 infected in human erythrocytes assessed as inhibition of parasite growth measured after 48 hrs incubation by [3H]hypoxanthine incorporation assay; type: functional, organism-based; details: K1, Erythrocyte
Plasmodium knowlesi = assay: Antiplasmodial activity against Plasmodium Knowlesi inhibition of parasite growth measured after 48 hrs incubation by Sybr-green assay; type: functional, organism-based
[4] = Cytotoxicity against human HeLa cells assessed as cell viability measured after 24 hrs by neutral red assay; type: toxicity, cell-based
Plasmodium falciparum [5] = assay: Antimalarial activity against chloroquine, sulfadoxine, and pyrimethamine-resistant Plasmodium falciparum Dd2 infected in erythrocyte assessed as reduction in number of viable parasites at 10 times IC50 concentration treated for 72 hrs followed by allowed to recover in drug-free medium for 28 days by HRP2-ELISA analysis; type: functional, organism-based
Plasmodium falciparum [6] = assay: Antimalarial activity against […] wild type Plasmodium falciparum NF54 assessed as inhibition of parasite growth incubated for 48 hrs by [3H]hypoxanthine incorporation assay; type: functional, organism-based
Hemozoin = assay: Inhibition of beta-hematin formation assessed as formation of bis-pyridyl heme complex incubated for 4 to 5 hrs by Nonidet-40 based plate reader assay
[7] = Plasma stability at 37 °C measured as remaining drug at 2 hrs sampled in triplicate (concentration 25 ng/mL 2 (TKK130)); type: ADME, cell-free; details: human, at 25 ng/mL, read-out: Stability
Method in brief: (§1)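 Fresh EDTA human plasma warmed to 37 °C, spiked to 25 ng/mL (0.5% methanol final), split into three fractions, shaken at 37 °C. Samples at 0, 2, 4, 6, 24, 48 h precipitated with ice-cold acetonitrile containing internal standard; LC–MS/MS. Recovery = analyte/IS area ratio relative to 0 h; triplicate.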

[8] = Plasma stability at 37 °C measured as remaining drug at 6 hrs sampled in triplicate (concentration 25 ng/mL 2 (TKK130)); type: ADME, cell-free; details: human, at 25 ng/mL, read-out: Stability; method in brief: as §1
[9] = Plasma stability at 37 °C measured as remaining drug at 48 hrs sampled in triplicate (concentration 25 ng/mL 2 (TKK130)); type: ADME, cell-free; details: human, at 25 ng/mL, read-out: Stability; method in brief: as §1
[10] = Metabolic stability in human liver microsomes assessed as intrinsic clearance at 50 ug/ml measured up to 60 mins; type: ADME, Microsome; details: microsomes, 1 h, dose 50 µg/ml
Method in brief: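 Pooled human liver microsomes (150 donors) in 0.1 M potassium phosphate buffer pH 7.4, cosolvent method, analyte at 1 μM final; reactions stopped with ice-cold acetonitrile at 0, 15, 30, 45, 60 min; LC–MS/MS. Clint from ke (negative slope of ln peak-area ratio vs time) via t1/2 = ln2/ke; triplicate; no-cofactor negative control and blank run.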

[11] = Plasma protein binding in plasma (unknown origin) at 25 ng/ml measured after 24 hrs by standard equilibrium dialysis assay; type: ADME, cell-free; details: read-out: PPB (converted)
Method in brief: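 Standard equilibrium dialysis (6 kDa regenerated cellulose membrane): donor plasma spiked at 25 ng/mL, acceptor 0.9% saline, 24 h at 37 °C. Acetonitrile precipitation of plasma, methanol added to acceptor; LC–MS/MS with calibration curves in each medium; fraction bound corrected for volume shift; triplicate; itraconazole reference.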

[12] = Plasma protein binding in plasma (unknown origin) at 25 ng/ml measured after 24 hrs by dilution method; type: ADME, cell-free
Method in brief: (§2)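 Equilibrium dialysis with donor plasma diluted 1:10 or 1:20 in 0.9% saline, spiked at 25 ng/mL, against 0.9% saline acceptor for 24 h at 37 °C. Concentrations by LC–MS/MS against diluted-plasma calibration curves; unbound fraction (acceptor/donor) back-calculated to undiluted plasma; triplicate; itraconazole reference.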

[13] = Unbound drug concentration in plasma (unknown origin) at 25 ng/ml measured after 24 hrs by dilution method; type: ADME, cell-free; method in brief: as §2
Plasmodium falciparum [14] = assay: Antimalarial activity against wild type Plasmodium falciparum Dd2 infected in human erythrocytes assessed as inhibition of parasite growth measured after 72 hrs incubation by [3H]hypoxanthine incorporation assay; type: functional, organism-based; details: Dd2, Erythrocyte
Method in brief: (§3)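 Dd2 parent line, and mutants made from it by gene editing or drug selection. Growth inhibition measured by the 72 h [3H]hypoxanthine incorporation assay at Swiss TPH. Values are means of 2 independent biological replicates.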

Plasmodium falciparum [15] = assay: Antimalarial activity against Plasmodium falciparum Dd2 GNF156 harboring Pfcarl-mutant infected in human erythrocytes assessed as inhibition of parasite growth measured after 72 hrs incubation by [3H]hypoxanthine incorporation assay; type: functional, organism-based; details: Dd2 GNF156, Erythrocyte; method in brief: as §3
Plasmodium falciparum [16] = assay: Antimalarial activity against Plasmodium falciparum Dd2 ELQ300 harboring PfcytB-mutant infected in human erythrocytes assessed as inhibition of parasite growth measured after 72 hrs incubation by [3H]hypoxanthine incorporation assay; type: functional, organism-based; details: Dd2 ELQ300, Erythrocyte; method in brief: as §3
Plasmodium falciparum [17] = assay: Antimalarial activity against Plasmodium falciparum Dd2 MMV183 harboring PfACoAS-mutant infected in human erythrocytes assessed as inhibition of parasite growth measured after 72 hrs incubation by [3H]hypoxanthine incorporation assay; type: functional, organism-based; details: Dd2 MMV183, Erythrocyte; method in brief: as §3
Plasmodium berghei [18] = assay: In vivo antiplasmodial activity against Plasmodium berghei infected mouse model assessed as mean survival time at 30 mg/kg, po treated 4 times measured at 96 hrs post infection by fluorescence-activated cell sorting (FACS) analysis (reference value: 4 days); type: functional
Plasmodium berghei [19] = assay: In vivo antiplasmodial activity against Plasmodium berghei infected mouse model assessed as mean survival time at 3 mg/kg, po treated 4 times measured at 96 hrs post infection by fluorescence-activated cell sorting (FACS) analysis (reference value: 4 days); type: functional
Plasmodium berghei [20] = assay: In vivo antiplasmodial activity against Plasmodium berghei infected mouse model assessed as curation rate at 30 mg/kg, po treated 4 times measured at 96 hrs post infection by fluorescence-activated cell sorting (FACS) analysis; type: functional
Plasmodium berghei [21] = assay: In vivo antiplasmodial activity against Plasmodium berghei infected mouse model assessed as curation rate at 10 mg/kg, po treated 4 times measured at 96 hrs post infection by fluorescence-activated cell sorting (FACS) analysis; type: functional
[22] = Cmax in mouse infected with Plasmodium berghei at 3 mg/kg, po; type: ADME, organism-based; details: in vivo
Method in brief: (§4)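 Single oral dose to P. berghei-infected mice, 2 mice per dose group. Blood sampled at 1, 4 and 24 h post-dose as dried blood spots, plus a blank "0 h" reading. Spots diluted 1:5 (3, 10 mg/kg) or 1:10 (30 mg/kg), then quantified by LC–MS/MS against a whole-blood calibration of 1.56–800 ng/mL with QCs at three levels.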

[23] = Tmax in mouse infected with Plasmodium berghei at 10 mg/kg, po; type: ADME, organism-based; details: in vivo
Method in brief: (§5)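 Infected mice (n = 2 per dose) given a single oral dose of 3, 10 or 30 mg/kg; blood sampled as dried blood spots at 1, 4 and 24 h post-dose, diluted before LC–MS analysis against whole-blood dried-spot calibration (1.56–800 ng/mL) with QCs; tmax from concentration–time profiles.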

[24] = Tmax in mouse infected with Plasmodium berghei at 30 mg/kg, po; type: ADME, organism-based; details: in vivo; method in brief: as §5
[25] = AUC (0 to t) in mouse infected with Plasmodium berghei at 3 mg/kg, po; type: ADME, organism-based; details: in vivo; method in brief: as §4
[26] = AUC (0 to t) in mouse infected with Plasmodium berghei at 30 mg/kg, po; type: ADME, organism-based; details: in vivo; method in brief: as §4

## Cl.N=C(CC(O)c1cc2c(F)cc(F)cc2c2cc(C(F)(F)F)ccc12)Nc1ccc(F)cc1 (stereo not drawn)
[1]
  Stability: > 90%
Plasmodium falciparum [2]
  IC50: 3 nM
Plasmodium falciparum [3]
  IC50: 3 nM
Plasmodium knowlesi
  IC50: 1 nM
[4]
  IC50 at 24 h: 89300 nM
Plasmodium falciparum [5]
  Activity: Active
Plasmodium falciparum [6]
  IC50: 11 nM
Hemozoin
  IC50: 9400 nM
[7]
  remaining at 2 h, 25 ng/mL: 90.2%
[8]
  remaining at 6 h, 25 ng/mL: 91.9%
[9]
  remaining at 48 h, 25 ng/mL: 59.4%
[10]
  CLint: 1.8 µL/min/mg
[11]
  fraction unbound at 24 h, 25 ng/ml: < 0.002
[12]
  fraction unbound at 24 h, 25 ng/ml: 0.004
[13]
  Cp(f): 0.4%
Plasmodium falciparum [14]
  IC50: 15 nM
Plasmodium falciparum [15]
  IC50: 7 nM
Plasmodium falciparum [16]
  IC50: 14 nM
Plasmodium falciparum [17]
  IC50: 13 nM
Plasmodium berghei [18]
  MSD: 30 days
Plasmodium berghei [19]
  MSD: 20 days
Plasmodium berghei [20]
  Activity: 100%
Plasmodium berghei [21]
  Activity: 33%
[22]
  Cmax: 216 ng/mL
[23]
  Tmax: 4 h
[24]
  Tmax: 4 h
[25]
  AUC(0-t): 3770 ng·h/mL
[26]
  AUC(0-t): 40900 ng·h/mL
